From PubChem BioAssay
hIAP activ = increases human intestinal alkaline phosphatase activity; actives 0.16% (n = 330,000); AID 2524; activation factor at 10 µM; P09923; purified human IAP, CDP-Star luminescence, 30 min; hits give high values; 1 = vehicle-only enzyme, 0 = enzyme-free background;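 active = activation factor of the enzyme at least 2-fold when tested at 20 µM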
Target sequence (P09923 whole entry, looked up): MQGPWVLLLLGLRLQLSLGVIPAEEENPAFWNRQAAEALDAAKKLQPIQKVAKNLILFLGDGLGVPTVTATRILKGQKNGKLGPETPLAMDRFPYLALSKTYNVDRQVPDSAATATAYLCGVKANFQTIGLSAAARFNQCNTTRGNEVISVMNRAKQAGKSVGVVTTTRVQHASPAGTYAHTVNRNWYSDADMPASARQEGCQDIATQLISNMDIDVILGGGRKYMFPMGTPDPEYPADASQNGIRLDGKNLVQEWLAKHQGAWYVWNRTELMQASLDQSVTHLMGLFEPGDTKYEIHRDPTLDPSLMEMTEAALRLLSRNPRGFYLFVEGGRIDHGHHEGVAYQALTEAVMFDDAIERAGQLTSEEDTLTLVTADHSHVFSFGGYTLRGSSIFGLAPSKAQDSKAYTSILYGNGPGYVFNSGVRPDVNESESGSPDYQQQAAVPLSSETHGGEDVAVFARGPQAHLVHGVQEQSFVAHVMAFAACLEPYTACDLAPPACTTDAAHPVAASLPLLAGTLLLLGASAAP
bIAP inhibitor = blocks bovine intestinal alkaline phosphatase activity. purified bovine IAP, CDP-star luminescence, 30 min. inhibition, % at 20 µM. 190,000 tested, under 10 active. AID 1019;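 active = over 50% inhibition of intestinal alkaline phosphatase at 20 µM in the single-dose screen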
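test system = bovine IAP enzyme | medium = DEA buffer 100 mM, pH 9.8, with MgCl2 1.0 mM, ZnCl2 0.02 mM | detection = luminescence | dosing = single compound dose of 20 µM, 2% DMSO final | incubation = 30 min reaction at room temperature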
mIAP activ = mouse IAP activation; muIAP, CDP-Star luminescence, 30 min; hits give high values; 1 = vehicle-only enzyme signal, 0 = enzyme-free wells; activation factor at 10 µM; actives 0.24% (n = 330,000); AID 2805;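 active = activation factor of at least 2 at 20 µM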
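System: mouse IAP enzyme. Reagent: CDP-Star chemiluminescent phosphatase substrate. Benchmarks: DMSO wells, no-enzyme wells. Times: 30 min enzyme-substrate-compound incubation at room temperature. Detection: luminescence from enzymatic CDP-Star hydrolysis. Doses: test compounds delivered from DMSO solution.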
mIAP inh = blocks mouse intestinal alkaline phosphatase | inhibition, % at 10 µM | AID 2806 | purified mouse IAP, CDP-Star luminescence, 30 min | actives 0.2% (n = 330,000);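 active = inhibition of at least 40% at 10 µM in the primary screen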;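 also: plate controls were DMSO with enzyme for no effect and no enzyme wells for full effect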
hIAP inh = human IAP inhibition. P09923. purified IAP, CDP-Star luminescence, 30 min. inhibition, % at 10 µM. actives 0.12% (n = 330,000);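 active = inhibition reaching a set limit with compound at 10 µM in the primary screen, cut at about 35% in these data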;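 also: plate controls were DMSO wells with enzyme for no effect and no-enzyme buffer wells for full effect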
bIAP act = intestinal alkaline phosphatase (bovine) activation. purified bovine IAP, CDP-star luminescence, 30 min; hits give high values; fold of DMSO-control signal, blank-subtracted. actives 0.17% (n = 200,000). activation factor at 20 µM. AID 1016;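 active = activation factor of 2 or more at 20 µM, a signal rise over negative controls twice the positive control's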
mIAP inh conf = mouse IAP inhibition confirmation; shares compounds with mIAP inh; purified mouse IAP, CDP-Star luminescence, 30 min; inhibition, % at 10 µM; actives 4.7% (n = 11,000);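 active = inhibition of at least 40% at 10 µM in either of the two replicates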;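 also: plate controls were DMSO wells with enzyme for no effect and buffer wells lacking enzyme for full effect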
The depositor's hits bear a star. Rows were chosen to be rich in hits. Some 0.77% of all compounds tested hit in one or more screens of this group.

`N#C/C(=C\c1ccc(N2CCCCC2)c([N+](=O)[O-])c1)c1nn(-c2ccccc2)c(N)c1C#N` gave hIAP activ 0.81, bIAP inhibitor 12, mIAP activ 0.84, mIAP inh 16, hIAP inh 19 and bIAP act 0.9.
`CC(=O)Nc1ccc(S(=O)(=O)N2CCN(S(=O)(=O)N3CCOCC3)CC2)cc1` gave hIAP activ 1.1, mIAP activ 1.1, mIAP inh -11 and hIAP inh -15.
Screening Cc1ccc(C(=O)c2cn[nH]c2-c2cc(Cl)ccc2O)cc1 returned hIAP activ 1.1, bIAP inhibitor -51, mIAP activ 0.97, mIAP inh 3, hIAP inh -7 and bIAP act 1.5.
For O=C(CN1C(=O)/C(=C/c2ccco2)SC1=S)Nc1ccc(C(=O)O)c(O)c1 the results were hIAP activ 0.84, mIAP activ 0.33, mIAP inh 67*, hIAP inh 16 and mIAP inh conf 86*.
`COc1cc(-c2nnc(SCc3cc(=O)oc4cc(O)c(O)cc34)o2)cc(OC)c1OC` gave hIAP activ 0.89, bIAP inhibitor 6, mIAP activ 0.31, mIAP inh 69*, hIAP inh 11, bIAP act 0.9 and mIAP inh conf 73*.
For CC(C(=O)Nc1ccc(C(=O)O)c(O)c1)N1C(=O)/C(=C\c2ccco2)SC1=S (stereo not given) the results were hIAP activ 1.2, mIAP activ 0.38, mIAP inh 62*, hIAP inh -20 and mIAP inh conf 73*.
For CC(=O)NCCCC(=O)NC(CCC(=O)OCc1ccccc1)C(=O)OCc1ccccc1 (stereo not given) the results were hIAP activ 1, bIAP inhibitor 3, mIAP activ 0.99, mIAP inh 1, hIAP inh -3 and bIAP act 1.
`COc1ccc(CN2C3CCCC2CC(NC(=O)Nc2ccccc2C)C3)cc1` (stereo not given) gave hIAP activ 0.91, bIAP inhibitor 6, mIAP activ 3*, mIAP inh -198, hIAP inh 9, bIAP act 0.9 and mIAP inh conf -143.
`O=C(O)c1cc(S(=O)(=O)Nc2ccc3oc(=O)sc3c2)ccc1O` gave hIAP activ 1.1, bIAP inhibitor 8, mIAP activ 0.35, mIAP inh 65*, hIAP inh -5, bIAP act 0.9 and mIAP inh conf 72*.
Cc1cc(NS(=O)(=O)c2ccc(Nc3nc(-c4sc(N)nc4C)cs3)cc2)no1 was read as hIAP activ 1, bIAP inhibitor -27, mIAP activ 0.56, mIAP inh 44*, hIAP inh 0, bIAP act 1.3 and mIAP inh conf 59*.
`Cc1ccc(S(=O)(=O)NCc2ccccc2)cc1C(=O)NCC1CCCO1` (stereo not given) gave hIAP activ 1.1, mIAP activ 1.1, mIAP inh -6 and hIAP inh -6.
`O=C(/C=C/c1ccco1)NC(=S)NNC(=O)c1ccco1` gave hIAP activ 1.5, bIAP inhibitor 6, mIAP activ 0.51, mIAP inh 49*, hIAP inh -48, bIAP act 0.9 and mIAP inh conf 54*.
COc1ccccc1/C=c1\sc2nc(-c3ccco3)nn2c1=O was read as hIAP activ 0.78, bIAP inhibitor 5, mIAP activ 0.58, mIAP inh 42*, hIAP inh 22, bIAP act 0.9 and mIAP inh conf 70*.
Screening Cc1ccc(NC(=O)COC(=O)c2ccc(Br)o2)cc1S(=O)(=O)N1CCCCC1 returned hIAP activ 0.99, mIAP activ 1.1, mIAP inh -8 and hIAP inh 1.
`Cc1cc(C)nc(SCC(=O)Oc2ccc3oc(=O)cc(C)c3c2)n1` gave hIAP activ 1.2, bIAP inhibitor 10, mIAP activ 1.1, mIAP inh -5, hIAP inh -17 and bIAP act 0.9.
